{
  "source": "ChEMBL document CHEMBL1909581",
  "about": "“Growth inhibition of human lung cancer cells via down-regulation of epidermal growth factor receptor signaling by yuanhuadine, a daphnane diterpene from Daphne genkwa” (J Nat Prod, 2011)",
  "key": {"NCI-H292 [1]": {"tested_on": "NCI-H292", "assay": "Antiproliferative activity against human NCI-H292 cells after 3 days by SRB assay", "format": "functional, cell-based", "conditions": "NCI-H292, 72 h"}, "A549 [2]": {"tested_on": "A549", "assay": "Cell cycle arrest in human A549 cells assessed as accumulation at G0/G1 phase at 5 nM after 48 hrs by propidium iodide staining-based flow cytometric analysis (reference value: 49.6 %)", "format": "functional"}, "MRC5": {"tested_on": "MRC5", "assay": "Antiproliferative activity against human MRC5 cells after 3 days by SRB assay", "format": "cell-based", "conditions": "mrc5, 72 h", "procedure,_shortened": "(§1)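 Cells seeded at 5 × 10^4 cells/mL and exposed to a range of concentrations for 3 days. Fixed with 10% TCA, then SRB stain read. Growth expressed as % of solvent-treated control. IC50 obtained by nonlinear regression of percent survival versus concentration.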"}, "T47D": {"tested_on": "T47D", "assay": "Antiproliferative activity against human T47D cells after 3 days by SRB assay", "format": "functional, cell-based", "conditions": "72 h", "procedure,_shortened": "as §1"}, "Mus musculus": {"tested_on": "Mus musculus", "assay": "Toxicity in BALB/c mouse xenografted with human A549 cells in assessed as body weight at 0.5 mg/kg, po once daily for 14 days measured for 27 days relative to control", "format": "organism-based", "design": "dose 0.5 mg/kg, route oral", "conditions": "in vivo, 648 h", "procedure,_shortened": "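Female nu/nu mice were injected sc in the right flank with 3 × 10^6 A549 cells. At about 100 mm3 tumour volume, mice were randomised into groups of five. Compound was given orally at 0.2 or 0.5 mg/kg once daily for 14 days in ethanol/Tween 80/H2O (1:1:98). Body weight and overt toxicity were monitored against vehicle controls.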"}, "A549 [3]": {"tested_on": "A549", "assay": "Antitumor activity against human A549 cells xenografted in BALB/c mouse assessed as inhibition of tumor growth at 0.2 mg/kg, po once daily for 14 days measured for 27 days relative to control", "format": "functional, organism-based", "design": "dose 0.2 mg/kg", "procedure,_shortened": "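Female nu/nu nude mice given 3 × 10^6 A549 cells sc into the right flank, in 200 μL medium. At ~100 mm3, randomized into groups of five. Dosed orally once daily for 14 days in 100 μL ethanol–Tween 80–water (1:1:98), vehicle as control. Tumor volume measured by caliper every 2–3 days; body weight monitored.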"}, "A549 [4]": {"tested_on": "A549", "assay": "Cell cycle arrest in human A549 cells assessed as accumulation at G0/G1 phase at 100 nM after 24 hrs by propidium iodide staining-based flow cytometric analysis (reference value: 49.6 %)", "format": "functional"}, "SNU-638": {"tested_on": "SNU-638", "assay": "Antiproliferative activity against human SNU638 cells after 3 days by SRB assay", "format": "functional, cell-based", "conditions": "SNU-638, 72 h", "procedure,_shortened": "as §1"}, "A549 [5]": {"tested_on": "A549", "assay": "Inhibition of Akt-signaling in human A549 cells at 5 to 40 nM after 24 hrs by Western blot analysis", "format": "cell-based", "procedure,_shortened": "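A549 cells exposed for 24 or 48 h to a range of concentrations. Akt/mTOR pathway proteins in lysates assessed by Western blot (SDS-PAGE, PVDF, ECL detection).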"}, "A549 [6]": {"tested_on": "A549", "assay": "Downregulation of CDC2 expression in human A549 cells at G2/M phase at 5 to 100 nM after 24 to 48 hrs by Western blot analysis", "format": "functional, cell-based", "procedure,_shortened": "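A549 cells treated with a range of concentrations for 24 or 48 h. Lysates run on 6–15% SDS-PAGE and blotted to PVDF, blocked in 5% milk/PBST. Primary antibodies overnight at 4 °C, secondary 2 h at room temperature, ECL detection. Representative of three independent experiments.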"}, "[7]": {"molecular_target": "Hepatocyte growth factor receptor (Homo sapiens) (UniProt P08581)", "sequence (P08581 whole entry)": "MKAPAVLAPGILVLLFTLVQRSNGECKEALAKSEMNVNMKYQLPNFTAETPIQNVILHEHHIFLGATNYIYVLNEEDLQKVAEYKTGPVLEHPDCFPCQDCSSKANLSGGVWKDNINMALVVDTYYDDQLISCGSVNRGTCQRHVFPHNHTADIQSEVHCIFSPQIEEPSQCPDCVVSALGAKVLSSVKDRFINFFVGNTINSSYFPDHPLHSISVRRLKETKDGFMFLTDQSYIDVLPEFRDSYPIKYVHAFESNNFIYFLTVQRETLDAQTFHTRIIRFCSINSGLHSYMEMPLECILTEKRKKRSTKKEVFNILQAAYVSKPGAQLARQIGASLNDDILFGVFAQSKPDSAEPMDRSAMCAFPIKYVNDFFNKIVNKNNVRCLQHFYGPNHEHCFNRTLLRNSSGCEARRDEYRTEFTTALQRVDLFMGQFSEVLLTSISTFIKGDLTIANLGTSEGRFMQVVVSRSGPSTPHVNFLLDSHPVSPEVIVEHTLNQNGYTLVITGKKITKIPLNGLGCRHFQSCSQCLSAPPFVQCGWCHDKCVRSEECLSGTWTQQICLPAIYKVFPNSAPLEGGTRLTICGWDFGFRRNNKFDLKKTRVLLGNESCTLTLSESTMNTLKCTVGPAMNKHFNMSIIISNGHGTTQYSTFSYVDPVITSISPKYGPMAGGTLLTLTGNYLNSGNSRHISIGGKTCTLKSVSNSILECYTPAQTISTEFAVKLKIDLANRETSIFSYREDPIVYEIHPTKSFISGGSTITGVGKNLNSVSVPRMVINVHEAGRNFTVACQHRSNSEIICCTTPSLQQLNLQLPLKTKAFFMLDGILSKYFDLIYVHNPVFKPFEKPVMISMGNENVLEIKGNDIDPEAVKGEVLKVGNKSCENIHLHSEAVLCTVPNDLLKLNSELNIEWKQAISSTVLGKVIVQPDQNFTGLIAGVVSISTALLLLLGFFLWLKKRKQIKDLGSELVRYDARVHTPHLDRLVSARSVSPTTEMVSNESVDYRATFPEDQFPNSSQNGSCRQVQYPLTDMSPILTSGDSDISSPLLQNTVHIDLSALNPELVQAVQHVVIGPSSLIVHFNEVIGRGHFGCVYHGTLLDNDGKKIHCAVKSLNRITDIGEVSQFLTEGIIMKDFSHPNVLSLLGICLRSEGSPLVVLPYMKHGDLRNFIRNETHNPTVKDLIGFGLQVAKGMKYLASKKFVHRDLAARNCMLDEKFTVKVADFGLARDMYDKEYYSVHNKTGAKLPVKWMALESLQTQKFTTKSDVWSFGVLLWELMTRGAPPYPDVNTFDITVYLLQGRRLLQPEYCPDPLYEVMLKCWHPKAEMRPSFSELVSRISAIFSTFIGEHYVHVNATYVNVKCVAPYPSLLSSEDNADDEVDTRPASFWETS", "assay": "Inhibition of c-Met phosphorylation at Tyr1003 in HGF-stimulated human A549 cells pretreated at 5 to 100 nM for 2 hrs by Western blot analysis", "format": "cell-based", "procedure,_shortened": "(§2)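 A549 cells pretreated for 2 h with the compound at 5, 20 or 100 nM, then stimulated with HGF (50 ng/mL) for 10 min. c-Met and its downstream signalling proteins read by Western blot (SDS-PAGE, PVDF transfer, ECL detection).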"}, "A549 [8]": {"tested_on": "A549", "assay": "Cell cycle arrest in human A549 cells assessed as accumulation at S phase at 5 nM after 24 hrs by propidium iodide staining-based flow cytometric analysis (reference value: 31.6 %)", "format": "functional"}, "[9]": {"molecular_target": "Hepatocyte growth factor receptor (Homo sapiens) (UniProt P08581)", "assay": "Inhibition of c-Met-mediated Akt phosphorylation in HGF-stimulated human A549 cells pretreated at 5 to 100 nM by Western blot analysis", "format": "cell-based", "procedure,_shortened": "as §2"}, "A549 [10]": {"tested_on": "A549", "assay": "Antiproliferative activity against human A549 cells assessed as growth inhibition incubated for 24 hrs measured 48 hrs after compound washout by SRB assay", "format": "functional, cell-based"}, "A549 [11]": {"tested_on": "A549", "assay": "Antiproliferative activity against human A549 cells assessed as growth inhibition incubated for 24 hrs measured 24 hrs after compound washout by SRB assay", "format": "functional, cell-based", "procedure,_shortened": "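A549 cells exposed to a range of concentrations for 24 h, washed with PBS and kept in drug-free medium for 24 h. Compared with continuous 24 h and 48 h exposure. Viability read by SRB. Means ± SE of triplicate tests.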"}, "HCT-116": {"tested_on": "HCT-116", "assay": "Antiproliferative activity against human HCT116 cells after 3 days by SRB assay", "format": "functional, cell-based", "conditions": "HCT-116, 72 h", "procedure,_shortened": "as §1"}, "A549 [12]": {"tested_on": "A549", "assay": "Cell cycle arrest in human A549 cells assessed as accumulation at Sub-G1 phase at 5 nM after 24 hrs by propidium iodide staining-based flow cytometric analysis (reference value: 0.2 %)", "format": "functional"}, "NCI-H292 [13]": {"tested_on": "NCI-H292", "assay": "Antiproliferative activity against gefitinib resistant human NCI-H292 cells after 3 days by SRB assay", "format": "functional, cell-based", "conditions": "NCI-H292, 72 h"}, "[14]": {"molecular_target": "Hepatocyte growth factor receptor (Homo sapiens) (UniProt P08581)", "assay": "Inhibition of c-Met phosphorylation at Tyr1230/1234/1235 in HGF-stimulated human A549 cells pretreated at 5 to 100 nM for 2 hrs by Western blot analysis", "format": "cell-based", "procedure,_shortened": "as §2"}, "SK-HEP1": {"tested_on": "SK-HEP1", "assay": "Antiproliferative activity against human SKHEP1 cells after 3 days by SRB assay", "format": "functional, cell-based", "conditions": "SK-HEP1, 72 h", "procedure,_shortened": "as §1"}},
  "note": "The source made the active and inactive calls. No cut-off for these calls is given here.",
  "data": [
    {"smiles": "C=C(C)[C@@]12O[C@@]3(/C=C/C=C/CCCCC)O[C@@H]1[C@@H]1[C@@H]4O[C@]4(CO)[C@@H](O)[C@]4(O)C(=O)C(C)=C[C@H]4[C@@]1(O3)[C@H](C)[C@H]2OC(C)=O", "note": "[YUANHUADINE]", "values": [
      {"measurement": "IC50", "setting": "NCI-H292 [1]", "value": "< 1", "unit": "pM"},
      {"measurement": "Activity", "setting": "A549 [2]", "value": 62.2, "unit": "%"},
      {"measurement": "growth inhibition (GI)", "setting": "MRC5", "value": "Non-toxic"},
      {"measurement": "IC50", "setting": "T47D", "value": 12.7, "unit": "µM"},
      {"measurement": "Activity", "setting": "Mus musculus", "value": "Non-toxic"},
      {"measurement": "growth inhibition (GI)", "setting": "A549 [3]", "value": "Active"},
      {"measurement": "Activity", "setting": "A549 [4]", "value": 65.3, "unit": "%"},
      {"measurement": "IC50", "setting": "SNU-638", "value": "> 20", "unit": "µM"},
      {"measurement": "inhibition", "setting": "A549 [5]", "value": "Active"},
      {"measurement": "Activity", "setting": "A549 [6]", "value": "Active"},
      {"measurement": "inhibition", "setting": "[7]", "value": "Active"},
      {"measurement": "Activity", "setting": "A549 [8]", "value": 5.5, "unit": "%"},
      {"measurement": "inhibition", "setting": "[9]", "value": "Active"},
      {"measurement": "growth inhibition (GI)", "setting": "A549 [10]", "value": "inactive"},
      {"measurement": "growth inhibition (GI)", "setting": "A549 [11]", "value": "Active"},
      {"measurement": "IC50", "setting": "HCT-116", "value": 10.2, "unit": "µM"},
      {"measurement": "Activity", "setting": "A549 [12]", "value": 2, "unit": "%"},
      {"measurement": "IC50", "setting": "NCI-H292 [13]", "value": "< 1", "unit": "pM"},
      {"measurement": "inhibition", "setting": "[14]", "value": "Active"},
      {"measurement": "IC50", "setting": "SK-HEP1", "value": 12.9, "unit": "µM"}
    ]}
  ]
}
